Measured values from ChEMBL document CHEMBL3259658, “Discovery of BI 224436, a Noncatalytic Site Integrase Inhibitor (NCINI) of HIV-1” (ACS Med Chem Lett, 2014).

How the values were obtained:
[1] = test system: Human immunodeficiency virus 1; assay: Antiviral activity against HIV1 HxB2 harboring integrase A124/T125 mutant by cell based luciferase reporter gene assay; assay type: functional, organism-based; conditions: Human immunodeficiency virus 1, HxB2
Procedure, shortened: (§1)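 Cell-based luciferase reporter gene assay of HIV-1 replication. Virus was HxB2 (IN A124/T125), wild-type NL4.3 (T124/T125), or recombinant NL4.3 carrying IN variants A124/T125, A124/A125, N124/T125, N124/A125 or T124/A125 (T125A). EC50 is the mean of at least two experiments. Where three or more experiments were run, relative SD was 12–43%.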

[2] = test system: Human immunodeficiency virus 1; assay: Antiviral activity against HIV1 NL4.3 harboring integrase T124/A125 mutant by cell based luciferase reporter gene assay; assay type: functional, organism-based; conditions: Human immunodeficiency virus 1, NL4.3; procedure, shortened: as §1
[3] = target: T1, Human immunodeficiency virus type 1 integrase (Human immunodeficiency virus 1, UniProt Q7ZJM1); assay: Binding affinity to HIV1 integrase by displacement assay; conditions: read-out: Kd(app)
Procedure, shortened: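 The displacement assay against HIV-1 integrase gives the value as an apparent dissociation constant (Kd-app).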

[4] = test system: Human immunodeficiency virus 1; assay: Antiviral activity against HIV1 NL4.3 harboring integrase T125A mutant by cell based luciferase reporter gene assay in presence of 50% human serum; assay type: functional; parameters: reference not given here
Procedure, shortened: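 Luciferase reporter gene assay with recombinant NL4.3 carrying the IN T125A substitution. […] Each value is the mean of at least two experiments.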

[5] = Half life in human liver microsomes; assay type: ADME
[6] = target: T1, Human immunodeficiency virus type 1 integrase; assay: Inhibition of HIV1 integrase by LTR cleavage assay
[7] = Solubility of the compound at pH 6.8; assay type: physicochemical; conditions: buffer
Procedure, shortened: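 Solubility was measured at pH 6.8 on the amorphous powder form of the compound.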

[8] = test system: Human immunodeficiency virus 1; assay: Antiviral activity against HIV1 NL4.3 harboring integrase A124/A125 mutant by cell based luciferase reporter gene assay; assay type: functional, organism-based; conditions: Human immunodeficiency virus 1, NL4.3; procedure, shortened: as §1
[9] = test system: Human immunodeficiency virus 1; assay: Antiviral activity against HIV1 NL4.3 harboring integrase A124/T125 mutant by cell based luciferase reporter gene assay; assay type: functional, organism-based; conditions: Human immunodeficiency virus 1, NL4.3; procedure, shortened: as §1
[10] = Half life in rat liver microsomes; assay type: ADME
[11] = Oral bioavailability in rat at 0.4 mg/kg; assay type: ADME, organism-based; conditions: in vivo
[12] = test system: Human immunodeficiency virus 1; assay: Antiviral activity against HIV1 NL4.3 harboring integrase T124/T125 mutant by cell based luciferase reporter gene assay; assay type: functional, organism-based; conditions: Human immunodeficiency virus 1, NL4.3; procedure, shortened: as §1
Cytochrome P450 3A4 = Cytochrome P450 3A4 (Homo sapiens, UniProt P08684); assay: Inhibition of CYP3A4 (unknown origin); assay type: ADME
[13] = test system: Human immunodeficiency virus 1; assay: Antiviral activity against HIV1 NL4.3 harboring integrase N124/T125 mutant by cell based luciferase reporter gene assay; assay type: functional, organism-based; conditions: Human immunodeficiency virus 1, NL4.3; procedure, shortened: as §1
[14] = Half life in rat at 0.2 mg/kg, iv and 0.4 mg/kg, po; assay type: ADME, organism-based; conditions: in vivo
[15] = Apparent permeability across human Caco2 cells; assay type: ADME, cell-based; conditions: Caco-2
[16] = test system: Human immunodeficiency virus 1; assay: Antiviral activity against HIV1 NL4.3 harboring integrase N124/A125 mutant by cell based luciferase reporter gene assay; assay type: functional, organism-based; conditions: Human immunodeficiency virus 1, NL4.3; procedure, shortened: as §1
Cytochrome P450 2D6 = Cytochrome P450 2D6 (Homo sapiens, UniProt P10635); assay: Inhibition of CYP2D6 (unknown origin); assay type: ADME
[17] = test system: Human immunodeficiency virus 1; assay: Ratio of EC50 for HIV1 NL4.3 harboring integrase T124/A125 mutant to EC50 for HIV1 HxB2 harboring integrase A124/T125 mutant

T1 sequence (Q7ZJM1 whole entry): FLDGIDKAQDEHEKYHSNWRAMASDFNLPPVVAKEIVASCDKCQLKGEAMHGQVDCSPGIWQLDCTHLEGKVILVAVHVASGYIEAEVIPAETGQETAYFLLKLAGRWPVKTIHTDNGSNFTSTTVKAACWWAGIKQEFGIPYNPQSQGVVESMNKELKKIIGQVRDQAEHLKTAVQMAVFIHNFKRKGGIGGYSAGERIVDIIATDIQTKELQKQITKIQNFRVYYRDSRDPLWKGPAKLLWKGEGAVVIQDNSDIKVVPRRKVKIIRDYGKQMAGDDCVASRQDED
Chain of Cytochrome P450 2D6 (P10635 whole entry): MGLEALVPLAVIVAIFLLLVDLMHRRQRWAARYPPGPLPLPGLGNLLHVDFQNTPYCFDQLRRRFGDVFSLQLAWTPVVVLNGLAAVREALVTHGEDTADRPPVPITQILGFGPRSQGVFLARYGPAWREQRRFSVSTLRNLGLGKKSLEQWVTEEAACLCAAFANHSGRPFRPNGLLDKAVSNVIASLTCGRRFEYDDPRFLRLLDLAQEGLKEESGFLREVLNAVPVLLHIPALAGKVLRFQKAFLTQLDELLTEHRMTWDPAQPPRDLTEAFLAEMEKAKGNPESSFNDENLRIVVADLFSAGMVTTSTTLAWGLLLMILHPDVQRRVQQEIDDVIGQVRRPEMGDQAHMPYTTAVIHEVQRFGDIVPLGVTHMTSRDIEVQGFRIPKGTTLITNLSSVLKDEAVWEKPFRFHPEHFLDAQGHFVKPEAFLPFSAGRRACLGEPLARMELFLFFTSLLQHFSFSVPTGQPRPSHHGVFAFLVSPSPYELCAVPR
Chain of Cytochrome P450 3A4 (P08684 whole entry): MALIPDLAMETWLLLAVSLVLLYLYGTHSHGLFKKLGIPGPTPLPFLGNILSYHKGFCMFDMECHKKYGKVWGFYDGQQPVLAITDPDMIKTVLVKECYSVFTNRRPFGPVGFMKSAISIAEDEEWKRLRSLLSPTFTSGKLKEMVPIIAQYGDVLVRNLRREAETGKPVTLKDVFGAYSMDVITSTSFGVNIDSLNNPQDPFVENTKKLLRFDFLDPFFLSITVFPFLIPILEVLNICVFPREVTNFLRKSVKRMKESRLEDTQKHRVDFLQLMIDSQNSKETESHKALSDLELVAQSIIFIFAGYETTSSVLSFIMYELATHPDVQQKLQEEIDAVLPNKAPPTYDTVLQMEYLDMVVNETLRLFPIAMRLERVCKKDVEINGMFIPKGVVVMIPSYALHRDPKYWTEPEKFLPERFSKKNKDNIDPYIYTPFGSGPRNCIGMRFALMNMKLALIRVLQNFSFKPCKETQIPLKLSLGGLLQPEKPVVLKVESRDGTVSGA

Compound | EC50 [1] | EC50 [2] | Kd [3] | also measured
Cc1nc2ccc(Br)cc2c(-c2ccccc2)c1CC(=O)O | > 33000 nM | – | – | –
Cc1ccc2nc(C)c([C@H](OC(C)(C)C)C(=O)O)c(-c3ccc(Cl)cc3)c2c1 | 27 nM | 160 nM | 48 nM | –
Cc1ccc2c(-c3ccc4c5c(ccnc35)CCO4)c([C@H](OC(C)(C)C)C(=O)O)c(C)nc2c1 | 6 nM | 21 nM | – | fold change (FC) [4]: 4.7; half-life [5]: 3.5 h
COC(C(=O)O)c1c(C)nc2ccc(Br)cc2c1-c1ccc(Cl)cc1 (configuration not stated) | 990 nM | – | – | IC50 [6]: 40 nM
Cc1ccc2c(-c3ccc4c(c3)CCCO4)c([C@H](OC(C)(C)C)C(=O)O)c(C)nc2c1 | 7 nM | 22 nM | – | fold change (FC) [4]: 66; half-life [5]: 1.1 h
Cc1ccc2c(-c3ccc4c(c3Cl)CCCO4)c([C@H](OC(C)(C)C)C(=O)O)c(C)nc2c1 | 2 nM | 22 nM | – | fold change (FC) [4]: 83
Cc1nc2cc(Cl)ccc2c(-c2ccc(Cl)cc2)c1[C@H](OC(C)(C)C)C(=O)O | 31 nM | 120 nM | 140 nM | –
CCCC(C(=O)O)c1c(C)nc2ccc(Br)cc2c1-c1ccc(Cl)cc1 (configuration not stated) | 920 nM | – | – | IC50 [6]: 77 nM
Cc1nc2ccc(Br)cc2c(-c2ccc(Cl)cc2)c1C(C)C(=O)O (configuration not stated) | 13000 nM | – | – | IC50 [6]: 310 nM
Cc1nc2ccc(F)cc2c(-c2ccc(Cl)cc2)c1[C@H](OC(C)(C)C)C(=O)O | 28 nM | 70 nM | 61 nM | –
Cc1nc2ccc(Cl)cc2c(-c2ccccc2)c1CC(=O)O | > 40000 nM | – | – | –
CO[C@H](C(=O)O)c1c(C)nc2ccc(Br)cc2c1-c1ccc(Cl)cc1 | 450 nM | – | 4700 nM | IC50 [6]: 28 nM
Cc1ccc2c(-c3ccc4c(c3Cl)NCCO4)c([C@H](OC(C)(C)C)C(=O)O)c(C)nc2c1 | – | 29 nM | – | fold change (FC) [4]: 15; half-life [5]: 1.08 h
CO[C@@H](C(=O)O)c1c(C)nc2ccc(Br)cc2c1-c1ccc(Cl)cc1 | 47000 nM | – | – | IC50 [6]: 3100 nM
Cc1nc2ccccc2c(-c2ccc3c4c(ccnc24)CCO3)c1[C@H](OC(C)(C)C)C(=O)O [BI-224436] | 11 nM | – | – | solubility [7]: > 850 µg/mL; fold change (FC) [4]: 2.1; EC50 [8]: 11 nM; EC50 [9]: 11 nM; half-life [10]: > 5 h; bioavailability [11]: 54%; EC50 [12]: 11 nM; IC50 (Cytochrome P450 3A4): 23000 nM; EC50 [13]: 11 nM; half-life [14]: 8.8 h; Papp [15]: 14 ×10⁻⁶ cm/s; half-life [5]: 3.5 h; EC50 [16]: 11 nM; IC50 (Cytochrome P450 2D6): > 30000 nM
Cc1nc2ccc(Br)cc2c(-c2ccc(Cl)cc2)c1[C@H](OC(C)(C)C)C(=O)O | 78 nM | 610 nM | 150 nM | Ratio EC50 [17]: 8
Cc1nc2ccccc2c(-c2ccc(Cl)cc2)c1CC(=O)O | > 43000 nM | – | – | –
Cc1ccc(-c2c(CC(=O)O)c(C)nc3ccc(Br)cc23)cc1 | 20000 nM | – | – | IC50 [6]: 350 nM
Cc1ccc2c(-c3ccc(Cl)cc3)c([C@H](OC(C)(C)C)C(=O)O)c(C)nc2c1 | 13 nM | 130 nM | 40 nM | fold change (FC) [4]: 25; half-life [5]: 0.417 h
Cc1nc2ccc(Br)cc2c(-c2ccc(Cl)cc2)c1[C@H](OC(C)C)C(=O)O | 130 nM | – | 280 nM | –
Cc1nc2cc(F)ccc2c(-c2ccc(Cl)cc2)c1[C@H](OC(C)(C)C)C(=O)O | 26 nM | 91 nM | 68 nM | –
Cc1ccc2c(-c3cccc4cccnc34)c([C@H](OC(C)(C)C)C(=O)O)c(C)nc2c1 | 34 nM | 300 nM | – | fold change (FC) [4]: 4; half-life [5]: > 5 h
Cc1nc2ccccc2c(-c2ccc(Cl)cc2)c1[C@H](OC(C)(C)C)C(=O)O | 23 nM | 110 nM | 49 nM | –
Cc1nc2ccc(Br)cc2c(-c2ccc(Cl)cc2)c1CC(=O)O | 16000 nM | – | – | IC50 [6]: 270 nM
